Laboratory results from the RNAGym collection of RNA variant scans (doi:10.1126/science.aae0568).
Fewer inactive variants are shown than the library holds.

B1: tRNA (parent)
chain: GUUCCGUUGGCGUAAUGGUAACGCGUCUCCCUCCUAAGGAGAAGACUGCGGGUUCGAGUCCCGUACGGAACG

Variants of: B1
Experiment: yeast fitness relative to wild type (ratio to wild type); higher = fitter; tRNA-Arg(CCU), competitive growth, 37 C, YPD
Summary of the method: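 For this measurement, the tRNA-Arg(CCU) gene was varied by chemical synthesis at a 3% per-site mutation rate across 69 sites, and each variant was placed at the native genomic locus in Saccharomyces cerevisiae. The pooled strains went through a 24-hour competition in YPD at 37°C in six parallel replicates, with amplicons from start and end populations read by 100-nucleotide paired-end sequencing. Darwinian fitness relative to wild type followed from the change in each genotype's frequency. Genotypes needed ≥ 100 starting reads, and estimates < 0.5 were set to 0.5.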

| Variant | yeast fitness |
| --- | --- |
| G12A C27U A36C A42U C46U | ≤ 0.5 |
| G12A C29A A65U | ≤ 0.5 |
| G12A U13G U19C A21G C49U G52A U59G | 0.525 |
| G12A C33A G51C | ≤ 0.5 |
| G12A C49U G58A | 0.7 |
| G12A G51A | 0.883 |
| G12A G51C | 0.662 |
| G12A G17C | 0.661 |
| G12C A14G G25A G41C G67A | ≤ 0.5 |
| G12C A14G | 0.793 |
| G12C C22G G23A C55A | ≤ 0.5 |
| G12C A14C G56C G58C | ≤ 0.5 |
| G12C C27U G50A | ≤ 0.5 |
| G12A C49U C66A | ≤ 0.5 |
| G12C A20C C27G A45G C66A | ≤ 0.5 |
| G12C C22U A43C | 0.615 |
| G12C C29A A45U G56A | ≤ 0.5 |
| G12C C24U A40U | ≤ 0.5 |
| G12A G23A U28G G56C A65U | 0.762 |
| G12A U13G C61U G67C | 0.678 |
| G12A C22G A43G C55A | ≤ 0.5 |
| G12C C24U C46U C49G | ≤ 0.5 |
| G12C A14G G25A G41C U54G A65G G68U A70C | 0.545 |
| G12C C30U C66A | ≤ 0.5 |

| Variant | yeast fitness |
| --- | --- |
| G12C A40G G58C C61G A65C | ≤ 0.5 |
| G12A U19C C34G C66U A69U | 0.59 |
| G12A C24G C62G | ≤ 0.5 |
| G12A U47A G63A A69U | 0.554 |
| G12A A20G U28A C55A G56A | 0.537 |
| G12C C27U A69U | 0.599 |
| G12A C29A A45U | 0.531 |
| G12C C29U G51A G56A G63C | 0.574 |
| G12C A40C | 0.722 |
| G12C A40G | 0.683 |
| G12A C34A G51U G58A G63U | ≤ 0.5 |
| G12A C22A C24A | ≤ 0.5 |
| G12A C33G A36C A37G G44A | ≤ 0.5 |
| G12A U16C C27A U54A | ≤ 0.5 |
| G12A A43G G48C | 0.568 |
| G12A U26A C31G | 0.541 |
| G12A U35A A45C | 0.528 |
| G12A A20C C29A | ≤ 0.5 |
| G12A A20C U28C | 0.664 |
| G12A C33U A36C C55G | ≤ 0.5 |
| G12A A15U G17A | ≤ 0.5 |
| G12A G18C C29U | 0.599 |
| G12A C27G U32G C60A | ≤ 0.5 |
| G12A C46G A70G | 0.703 |

| Variant | yeast fitness |
| --- | --- |
| G12C A20U C22A | 0.927 |
| G12A A15U C24U G44C G52C | ≤ 0.5 |
| G12C A14C A20U A21U C33A G48A C62U | ≤ 0.5 |
| G12A U16C C55G A65C | ≤ 0.5 |
| G12A C30U C46G | ≤ 0.5 |
| G12A G38A G48A | ≤ 0.5 |
| G12A C55U G63C | ≤ 0.5 |
| G12A C24G C29A | ≤ 0.5 |
| G12A C27G G50A | ≤ 0.5 |
| G12A A21C G23A C46G U53C | ≤ 0.5 |
| G12A A40U A45G C60A | ≤ 0.5 |
| G12C A43U | 0.892 |
| G12A C49U C62A | 0.625 |
| G12A A43U A45C G50C C60U | ≤ 0.5 |
| G12A A40C G58C U59C G63A | ≤ 0.5 |
| G12A C31A G38C A65G | ≤ 0.5 |
| G12C C24G C60A | ≤ 0.5 |
| G12A C27U A37C A45G | ≤ 0.5 |
| G12A C24U A65U G68A | ≤ 0.5 |
| G12C C24G | 0.622 |
| G12C C27G C30G | ≤ 0.5 |
| G12C C30A A42G | 0.562 |
| G12A G48C U54A | 0.59 |
| G12A U19A G41A A42G G58U G63C | ≤ 0.5 |

| Variant | yeast fitness |
| --- | --- |
| G12A U13C U26C G51A | ≤ 0.5 |
| G12C A20C C31G C66A | ≤ 0.5 |
| G12A C22G C24A G38A | ≤ 0.5 |
| G12C C29U | 0.85 |
| G12C C29A | 0.684 |
| G12A G52C | 0.668 |
| G12A A20G G48A | 0.63 |
| G12C A40U G48C G63A | ≤ 0.5 |
| G12A G44C C46G | 0.61 |
| G12C A21C C60A | ≤ 0.5 |
| G12A U19G U35C A40U | 0.521 |
| G12C A36C | 0.518 |
| G12C C24U G67C | 0.536 |
| G12A G63C | 0.704 |
| G12A C24A A36C C61U G67U | 0.615 |
| G12A G48A | 0.819 |
| G12C A20U C30U C55U C66U | 0.551 |
| G12C A20G C34U C49G | 0.711 |
| G12C A20U C22G G50A | ≤ 0.5 |
| G12A C49A U54A | ≤ 0.5 |
| G12A G58C G63A | 0.615 |
| G12A A21G C34U C62A A69U | ≤ 0.5 |
| G12A U47G U53A C60A | ≤ 0.5 |
| G12A C30A C31G U54G | ≤ 0.5 |

| Variant | yeast fitness |
| --- | --- |
| G12A A15U C33A A36U C62U | ≤ 0.5 |
| G12C A36C A37U | ≤ 0.5 |
| G12A U35C | 0.83 |
| G12A C60A G67A | 0.68 |
| G12A C24G A40C A43C C46U C62A | ≤ 0.5 |
| G12A C31U G52A G56C | 0.569 |
| G12A U35C C66U | 0.614 |
| G12C A37G G38A A45U A70G | 0.567 |
| G12A C30G U59A | ≤ 0.5 |
| G12A C30U U32G A36U G39C G50C | ≤ 0.5 |
| G12A U19G U35C A40U C61A | ≤ 0.5 |
| G12C A37C A40U C46U G63A | ≤ 0.5 |
| G12A U16C C27A A70C | ≤ 0.5 |
| G12A A65U | 0.861 |
| G12A A65G | 0.98 |
| G12A C33A | 0.644 |
| G12A C24U G25A C30U C46A | 0.571 |
| G12A A21G A40U | 0.564 |
| G12A C24A A36U | 0.666 |
| G12C A37C A40U C46U | 0.59 |
| G12A U35C G48C | ≤ 0.5 |
| G12A C24A U26G A43C C62G G63A C66G A69G | ≤ 0.5 |
| G12A C61G C62A A70G | ≤ 0.5 |
| G12A C22G | 1 |

| Variant | yeast fitness |
| --- | --- |
| G12A C29G | 0.61 |
| G12A C29A | 0.652 |
| G12C A20U G25A A36G C46A U54A A70U | ≤ 0.5 |
| G12A A70G | 1.02 |
| G12A A70U | 0.99 |
| G12A A20C A65U | 0.57 |
| G12A U13G | 0.869 |
| G12C C30G A37G U47G | ≤ 0.5 |
| G12A A20U A42C | 0.692 |
| G12C A21U C34U A42U U64A G68U | ≤ 0.5 |
| G12A G50C | 0.757 |
| G12A G50U | 0.842 |
| G12A C24G A40C A43C C46U C49U G68C A69U | ≤ 0.5 |
| G12C A15C U19A C34U C49A A65U | ≤ 0.5 |
| G12A A42U C61G | 0.505 |
| G12C C24G C27U A43U G67A | ≤ 0.5 |
| G12A A57C | 0.618 |
| G12C C30U C34U A42G A57C | ≤ 0.5 |
| G12C C27G G58A | ≤ 0.5 |
| G12C C24U C55U G68C | 0.55 |
| G12A G38A U54C | ≤ 0.5 |
| G12A G41A G50A | ≤ 0.5 |
| G12A C27U C30G C55U A57C | 0.547 |
| G12A A20G A21G C22G | ≤ 0.5 |

| Variant | yeast fitness |
| --- | --- |
| G12C A42U | 0.698 |
| G12A U13C C27G C31U C34A | ≤ 0.5 |
| G12A U32C A43C A65U | ≤ 0.5 |
| G12A C24U G41A | 0.544 |
| G12A G18A U19C C55U A57C G58C | 0.638 |
| G12A U16A G39C U54C C55U | ≤ 0.5 |
| G12C A15U C24A C61U | ≤ 0.5 |
| G12A A20G | 0.923 |
| G12A A20C | 0.875 |
| G12C C27G A37G | ≤ 0.5 |
| G12A A15U C24U G44C G52C A69U | ≤ 0.5 |
| G12A U64C | 0.921 |
| G12A U35A G58A G68A | 0.561 |
| G12A A21C C31U | ≤ 0.5 |
| G12C A20U C33U | 0.555 |
| G12A C24U C27A | 0.575 |
| G12A U26C C27U C33A A45C C62G A69U | 0.553 |
| G12A G56A | 0.975 |
| G12C C22G A40C | 1.03 |
| G12C C24U C46U C49G C62A | ≤ 0.5 |
| G12A A15G G48C A57U | ≤ 0.5 |
| G12C C29U G58U C61U | ≤ 0.5 |
| G12A U32A A40U G41C C46A G52A | ≤ 0.5 |
